Source: ChEMBL document CHEMBL1914438, “Synthesis and biological activity of novel N-cycloalkyl-(cycloalkylaryl)-2-[(3-R-2-oxo-2H-[1,2,4]triazino[2,3-c]quinazoline-6-yl)thio]acetamides” (2011)

Legend:
Assay type in all cases: functional
Malme-3M = experiment: Growth inhibition of human MALME-3M cells after 48 hrs by SRB assay
Procedure, shortened: (§1)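 NCI panel of about 60 human tumor lines, 48 h continuous exposure at five 10-fold dilutions from 10^-4 to 10^-8 M. SRB protein staining was read as absorbance at time zero, in untreated controls and at each concentration. GI50 is the concentration giving 50% lower net protein increase than controls. TGI is where Ti = Tz, and LC50 is 50% protein loss versus start.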

SR = experiment: Cytotoxicity against human SR cells assessed as cell growth at 10^-5 M after 48 hrs by SRB assay; details: read-out: Activity
Procedure, shortened: (§2)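 NCI human tumor cell line panel from nine cancer types. Each line was inoculated and preincubated 24–48 h, then exposed to a single concentration (10^-5 M) for 48 h. Growth was read by sulforhodamine B protein staining, measured spectrophotometrically. Value reported as percent growth of treated cells relative to untreated controls.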

HOP-92 [1] = experiment: Cytotoxicity against human HOP92 cells assessed as cell growth at 10^-5 M after 48 hrs by SRB assay; details: HOP-92, 48 h, read-out: Activity
Procedure, shortened: (§3)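 NCI 60-cell-line one-dose primary screen: cells inoculated and preincubated 24–48 h, then test agent added at a single 10^-5 M concentration for a further 48 h. Endpoint is sulforhodamine B protein staining read spectrophotometrically. Reported as percent growth relative to untreated control cells.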

T47D = experiment: Growth inhibition of human T47D cells after 48 hrs by SRB assay
Procedure, shortened: (§4)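 NCI 60-cell-line human tumor panel. Cells were inoculated and preincubated for 24–48 h, then exposed continuously to compound for 48 h. Primary screen used a single 10^-5 M concentration. Growth was measured by sulforhodamine B protein staining, read spectrophotometrically, and reported as percent growth versus untreated controls. Selected compounds were also run at five 10-fold dilutions (10^-4 to 10^-8 M) to derive GI50 from time-zero-corrected absorbances.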

[2] = test system: Photobacterium leiognathi; experiment: Antibacterial activity against Photobacterium leiognathi Sh1 assessed as inhibition of bacterial luminescence at 0.025 mg/mL after 10 mins by bioluminometry-based chronic action test; set-up: scale not given: the % may be the effect or the level left; details: in the assay text read “after 16 to 18 hrs” for “after 10 mins”
Procedure, shortened: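 Chronic (growth plus luminescence) test with P. leiognathi Sh1 at 10^5 cells/mL in chloride solution, compounds added in DMSO. After 10 min at 25 °C, growth medium added at 1:50 and the mix incubated 16–18 h at 30 °C. Luminescence then measured by bioluminometer as % of untreated control. Tetracycline reference.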

UO-31 = experiment: Cytotoxicity against human UO31 cells assessed as cell growth at 10^-5 M after 48 hrs by SRB assay; details: UO-31, 48 h, read-out: Activity; procedure, shortened: as §2
SF-295 = experiment: Growth inhibition of human SF295 cells after 48 hrs by SRB assay; details: SF-295, 48 h; procedure, shortened: as §4
HT-29 = experiment: Growth inhibition of human HT-29 cells after 48 hrs by SRB assay; details: HT-29, 48 h; procedure, shortened: as §1
MDA-MB-231 = experiment: Growth inhibition of human MDA-MB-231 cells after 48 hrs by SRB assay; details: MDA-MB-231, 48 h; procedure, shortened: as §1
HOP-92 [3] = experiment: Growth inhibition of human HOP92 cells after 48 hrs by SRB assay; details: HOP-92, 48 h; procedure, shortened: as §1
[4] = Growth inhibition of human Hs 578T cells after 48 hrs by SRB assay; procedure, shortened: as §1
KM12 = experiment: Cytotoxicity against human KM12 cells assessed as cell growth at 10^-5 M after 48 hrs by SRB assay; details: KM12, 48 h, read-out: Activity; procedure, shortened: as §3
Yamadazyma tenuis = experiment: Antifungal activity against Candida tenuis assessed as zone of inhibition at 0.5 mg/mL after 48 to 72 hrs by stiff-plate agar-diffusion method; details: read-out: DIZ
EKVX = experiment: Cytotoxicity against human EKVX cells assessed as cell growth at 10^-5 M after 48 hrs by SRB assay; details: read-out: Activity; procedure, shortened: as §3
OVCAR-3 [5] = experiment: Cytotoxicity against human OVCAR3 cells assessed as cell growth at 10^-5 M after 48 hrs by SRB assay; details: OVCAR-3, 48 h, read-out: Activity; procedure, shortened: as §2
MOLT-4 = experiment: Cytotoxicity against human MOLT4 cells assessed as cell growth at 10^-5 M after 48 hrs by SRB assay; details: MOLT-4, 48 h, read-out: Activity; procedure, shortened: as §2
SK-MEL-28 = experiment: Cytotoxicity against human SK-MEL-28 cells assessed as cell growth at 10^-5 M after 48 hrs by SRB assay; details: SK-MEL-28, 48 h, read-out: Activity; procedure, shortened: as §2
SF-268 = experiment: Cytotoxicity against human SF268 cells assessed as cell growth at 10^-5 M after 48 hrs by SRB assay; details: SF-268, 48 h, read-out: Activity; procedure, shortened: as §2
PC-3 = experiment: Cytotoxicity against human PC3 cells assessed as cell growth at 10^-5 M after 48 hrs by SRB assay; details: PC-3, 48 h, read-out: Activity; procedure, shortened: as §2
RPMI-8226 = experiment: Growth inhibition of human RPMI8226 cells after 48 hrs by SRB assay; details: RPMI-8226, 48 h; procedure, shortened: as §1
CAKI-1 = experiment: Growth inhibition of human Caki1 cells after 48 hrs by SRB assay; details: CAKI-1, 48 h; procedure, shortened: as §1
OVCAR-3 [6] = experiment: Growth inhibition of human OVCAR3 cells after 48 hrs by SRB assay; details: OVCAR-3, 48 h; procedure, shortened: as §1
Staphylococcus aureus = experiment: Antibacterial activity against Staphylococcus aureus assessed as zone of inhibition at 0.5 mg/mL after 24 hrs by stiff-plate agar-diffusion method; details: read-out: DIZ
U-251 = experiment: Growth inhibition of human U251 cells after 48 hrs by SRB assay; details: U-251, 48 h; procedure, shortened: as §4
COLO 205 = experiment: Cytotoxicity against human COLO205 cells assessed as cell growth at 10^-5 M after 48 hrs by SRB assay; details: COLO 205, 48 h, read-out: Activity; procedure, shortened: as §3
DU-145 = experiment: Growth inhibition of human DU145 cells after 48 hrs by SRB assay; details: DU-145, 48 h; procedure, shortened: as §1
MDA-MB-435 = experiment: Cytotoxicity against human MDA-MB-435 cells assessed as cell growth at 10^-5 M after 48 hrs by SRB assay; details: MDA-MB-435, 48 h, read-out: Activity; procedure, shortened: as §3
[7] = read-out: pLC50 (the source's name) (converted)

CCC1C2CCC(C2)C1NC(=O)CSc1nc2ccccc2c2nc(=O)c(-c3ccc(OC)cc3)nn12 (stereo unspecified)
GI50 (Malme-3M): 3.89 µM | CC50 (Malme-3M; [7]): > 50.1 µM | TGI (Malme-3M; read-out: pTGI (converted)): 24.5 µM | growth at 10 µM (SR): 7.67% | growth at 10 µM (HOP-92 [1]): 57% | GI50 (T47D): 3.72 µM | CC50 (T47D; [7]): > 50.1 µM | TGI (T47D; read-out: pTGI): > 50.1 µM | Activity [2]: 85.3% | growth at 10 µM (UO-31): -12.7% | GI50 (SF-295): 3.47 µM | CC50 (SF-295; [7]): > 50.1 µM | TGI (SF-295; read-out: pTGI (converted)): 21.9 µM | GI50 (HT-29): 3.24 µM | CC50 (HT-29; [7]): > 50.1 µM | TGI (HT-29; read-out: pTGI): > 50.1 µM | GI50 (MDA-MB-231): 3.09 µM | CC50 (MDA-MB-231; [7]): > 50.1 µM | TGI (MDA-MB-231; read-out: pTGI (converted)): 20.9 µM | GI50 (HOP-92 [3]): 0.977 µM | CC50 (HOP-92 [3]; [7]): 25.7 µM | TGI (HOP-92 [3]; read-out: pTGI (converted)): 3.98 µM | GI50 [4]: 3.89 µM | CC50 [4, 7]: > 50.1 µM | TGI ([4]; read-out: pTGI (converted)): 20 µM | growth at 10 µM (KM12): 68.3% | zone of inhibition at 500 µg/mL (Yamadazyma tenuis): 0 mm | growth at 10 µM (EKVX): 25.6% | growth at 10 µM (OVCAR-3 [5]): -69.7% | growth at 10 µM (MOLT-4): 11.4% | growth at 10 µM (SK-MEL-28): 68.7% | growth at 10 µM (SF-268): 66.3% | growth at 10 µM (PC-3): 55.1% | GI50 (RPMI-8226): 2.95 µM | CC50 (RPMI-8226; [7]): > 50.1 µM | TGI (RPMI-8226; read-out: pTGI (converted)): 38 µM | GI50 (CAKI-1): 3.72 µM | CC50 (CAKI-1; [7]): > 50.1 µM | TGI (CAKI-1; read-out: pTGI (converted)): 38.9 µM | GI50 (OVCAR-3 [6]): 1.48 µM | CC50 (OVCAR-3 [6]; [7]): 28.2 µM | TGI (OVCAR-3 [6]; read-out: pTGI (converted)): 5.62 µM | zone of inhibition at 500 µg/mL (Staphylococcus aureus): 0 mm | GI50 (U-251): 1 µM | CC50 (U-251; [7]): 5.75 µM | TGI (U-251; read-out: pTGI (converted)): 2.29 µM | growth at 10 µM (COLO 205): 28.6% | GI50 (DU-145): 3.16 µM | CC50 (DU-145; [7]): > 50.1 µM | TGI (DU-145; read-out: pTGI (converted)): 37.2 µM | growth at 10 µM (MDA-MB-435): 58.6%
